Hits are enriched below; roughly 1.7% of the tested compounds scored in any of these assays.
NS3 helicase inh: blocks Hepatitis C virus NS3 helicase unwinding. NS3 helicase DNA unwinding, Cy5 molecular beacon fluorescence. AID 1800. inhibition, % at 10.9 µM. hit rate 0.56% among 290,000;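 active = inhibition above the mean of all tested compounds plus 3 SD, set per campaign, cut at about 35% in these data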;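 note: 0% = DMSO wells and 100% = thioflavine S control wells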
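Assay system: hepatitis C virus NS3 helicase domain fragment enzyme. Also added: annealed dual-labelled DNA beacon duplex, ATP-started. Timing: 1 h reaction at 25 °C, ATP-initiated. Technique: Cy5 fluorescence at 0 and 60 min, beacon hairpin quenching. Evaluation: % inhibition of unwinding. Replication: one well per compound.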
MEX-5 binding: C. elegans MEX-5 TCR-2 RNA binding activity; MEX-5/FITC-TCR2 RNA binding, fluorescence polarization; hits give low values; activity score (negative = inhibition of binding), % at 10 µM; hit rate 0.38% among 300,000; AID 1832;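 active = inhibition past about -25% in most replicates, and total fluorescence under double the plate's negative control median, limit read from the data; inconclusive = replicates evenly split on the limit, or fluorescence at least double controls; inactive = too little inhibition in most replicates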;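 note: 0% = DMSO and -100% = 5 µM competing unlabeled TCR2 RNA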
Target sequence (Q9XUB2 whole entry, looked up): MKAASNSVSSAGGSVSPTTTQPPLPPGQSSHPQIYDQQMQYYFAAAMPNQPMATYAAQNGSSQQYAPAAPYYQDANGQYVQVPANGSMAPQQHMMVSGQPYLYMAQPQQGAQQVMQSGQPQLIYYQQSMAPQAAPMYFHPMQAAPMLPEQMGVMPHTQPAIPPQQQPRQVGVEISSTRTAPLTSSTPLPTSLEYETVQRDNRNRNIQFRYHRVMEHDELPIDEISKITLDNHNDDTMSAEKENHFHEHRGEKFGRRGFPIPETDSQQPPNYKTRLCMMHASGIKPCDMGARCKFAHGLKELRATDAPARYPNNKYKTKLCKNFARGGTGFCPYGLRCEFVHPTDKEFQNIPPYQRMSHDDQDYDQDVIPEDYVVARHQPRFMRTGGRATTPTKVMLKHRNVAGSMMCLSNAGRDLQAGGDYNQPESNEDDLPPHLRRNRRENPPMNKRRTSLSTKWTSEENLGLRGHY
ZTA DNA inh: ZTA (EBV) inhibition in EBNA-1 counter-screen. inhibition, % at 11 µM. hit rate 0.15% among 320,000. ZTA-DNA binding, fluorescence polarization; in the data active = inhibition above about 33%
EBNA-1 inh: blocks EBNA-1 binding to DNA; hit rate 0.34% among 300,000; EBNA-1 DNA binding, fluorescence polarization; inhibition, % at 14.8 µM; AID 1950; in the data active = inhibition above about 28%
HCV core dimer: blocks dimerization of HCV core protein | TR-FRET GST/Flag-core106 dimerization, 1536-well | inhibition, % at 5 µM | hit rate 0.33% among 300,000 | AID 1899;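 active = inhibition above the mean of all tested compounds plus 3 SD, set per screening campaign, cut at about 45% in these data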
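System: GST/Flag-tagged HCV core106 proteins. Incubation: compound-protein-antibody incubation 4 h at 22.5 °C. Technique: HTRF with 340 nm excitation, 617/671 nm emission. Medium: KF-containing HEPES buffer, pH 7.45, DTT, CHAPS, BSA. Read-out: inhibition (%) from 671 over 617 nm ratio. Also added: Eu(K)-anti-GST 90 ng/mL plus XL665-anti-Flag 1 µg/mL.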
EBV gp42 block: blocks Epstein-Barr virus glycoprotein 42 binding | Q1HVG2 | Fluorescence polarization binding assay, mP read-out | inhibition, % (tested at 21.74 µM) | hit rate 0.42% among 220,000; in the data active = inhibition above about 50%
* hit, by the source's call; ? = inconclusive; · = no result given; + = active, no number; ! = not active in a repeat.

SMILES	NS3 helicase inh	MEX-5 binding	ZTA DNA inh	EBNA-1 inh	HCV core dimer	EBV gp42 block
CC(C)(C)N1CC(c2nc3ccccc3n2Cc2ccc(Cl)cc2)CC1=O (stereo unspecified)	-4	1	3	1	-1	5
COc1nc(NCCc2ccc(OC)c(OC)c2)nc(OC)n1	3	-2	-4	-2	4	-12
O=C(Nc1ccccc1F)C(=Cc1sc(N2CCOCC2)nc1-c1ccccc1)C(=O)Nc1ccccc1F	10	-43*	6	9	19	62*
O=C(CCl)NCCN1C(=O)S/C(=C\c2cccnc2)C1=O	-3	-60*	-1	5	0	-26
COCCn1c(CN2CCN(C(=O)c3ccco3)CC2)nc2c1c(=O)n(C)c(=O)n2C	15	-2	-3	-5	6	·
COc1ccc(SC[C@H](Cc2ccccc2)N2CC[C@@H](NC(=O)OCc3ccccc3)CCC2=O)cc1	·	·	-1	·	·	·
Cc1cc(C)c2nc(-c3ccccn3)cc(C(=O)NCc3cc(C)n(C)n3)c2c1	2	-3	6	0	2	4
O=C(COC(=O)/C=C/c1ccc(Br)o1)Nc1ccc2[nH]c(=O)[nH]c2c1	·	4	-5	5	90*	·
Cc1ccc(-n2nc3c(=O)n(CC(=O)NCc4cccs4)nc(C)c3c2C)cc1	-3	-1	6	-4	0	·
O=C1N[C@@H](Cc2cn(S(=O)(=O)c3ccc([N+](=O)[O-])cc3)c3ccccc23)C(=O)N[C@H]1Cc1ccccc1	·	-3	-5	8	1	·
COc1cc([N+](=O)[O-])cc(/C=N/NC(=O)CC#N)c1O	9	-32*	·	·	·	-8
N=c1oc2ccc3ccccc3c2cc1-c1nc(-c2ccccc2)cs1	11	-8	6	10	9	66*
CCOC(=O)c1cc2c(=O)n3ccccc3nc2n(C(C)C)c1=NC(=O)c1ccncc1	0	-32*	-7	-4	-6	-22
COc1ccc(C(=O)NC2(C(F)(F)F)C(=O)N(Cc3ccco3)C3=C2C(=O)CC(C)(C)C3)cc1OC (stereo unspecified)	-7	?	-4	-13	0	77*
COc1ccc(CN2C(=O)c3ccc(C(=O)O)cc3C2=O)cc1	10	1	11	6	-9	·
Cc1cccn2c(=O)c3cc(C(=O)NC4CCCC4)c(=N)n(CCc4ccccc4)c3nc12	-16	-39*	-4	-11	6	·
CCCNC(=O)c1ccc2c(=O)c(O)c(-c3ccc(C)cc3)[nH]c2c1	·	-3	6	7	-3	-17
O=C1c2c(O)ccc(O)c2C(=O)c2c(NCCNCCO)ccc(NCCNCCO)c21	·	·	+	110*	-18	·
C[C@@H]1C[C@H]2[C@@H]3C[C@H](F)C4=CC(=O)C=C[C@]4(C)[C@@]3(Cl)[C@@H](O)C[C@]2(C)[C@H]1C(=O)COC(=O)C(C)(C)C	·	·	4	-7	9	·
CN(C)c1ccc(/C=N/NC(=O)c2ccccc2O)o1	-1	-10	2	-14	-2	-58
COc1ccc(-c2c(C)sc(NC(=O)c3ccnn3C)c2C#N)cc1	11	3	15	0	71*	-18
COC(=O)c1ccccc1-c1ccc(/C=N/Nc2nc(N3CCCC3)nc(N3CCCC3)n2)o1	-35	2	-4	-1	12	-7
COc1ccc(-c2nnc(-c3cc4c(ccc5ccccc54)oc3=O)o2)cc1	3	-42*	7	-14	5	51*
Cc1c(C#N)c2ncnc(-c3ccccc3)c2n1-c1ccccc1	-1	1	15	11	2	60*
O=[N+]([O-])c1ccc(-c2nc3ccc([N+](=O)[O-])cc3[nH]2)cc1	-1	-2	9	5	6	75*
SMILES	NS3 helicase inh	MEX-5 binding	ZTA DNA inh	EBNA-1 inh	HCV core dimer	EBV gp42 block
CC(=O)NC1=C(Nc2ccc(N(C)C)cc2)C(=O)c2ccccc2C1=O	24	-2	37*	41*	-77	·
CC(=O)c1ccc2noc(-c3ccc(F)cc3)c2c1	14	-15	-8	0	-5	95*
CCN1CCC(NCCc2ccc(F)cc2)CC1	4	0	-5	-2	0	·
O=C(/C(=C(\[O-])c1ccccc1)[n+]1ccc2ccccc2c1)c1ccccc1	-4	-11	4	1	9	74*
COc1cccc2c1OCC(CN1CCN(Cc3ccccc3F)C(CCO)C1)=C2 (stereo unspecified)	9	-1	130*	+	0	·
CCOC(=O)/C=c1\s/c(=C\c2ccc(C)cc2)c(=O)n1CC(=O)NCc1ccco1	-4	-3	11	45*	11	-30
CC1CN(C2CC(C)(C)NC(C)(C)C2)CCC1=O (stereo unspecified)	4	-48*	-3	4	-8	-30
O=S(=O)(Nc1ccc(S(=O)(=O)N2CCCC2)cc1)c1ccccc1Br	·	·	-19	·	·	·
COC(=O)/C=C/c1ccc2c(c1)OCO2	5	-3	6	1	0	-2
Cn1nccc1C(=O)N1CCOCC1	-1	1	4	-3	-3	·
Brc1ccc(C2=CSC3=NCCN23)cc1	-2	-1	-14	-8	11	10
N#CC1=C(N)Oc2cc(N)ccc2C1c1ccc(F)cc1F (stereo unspecified)	-10	-1	-13	-10	12	·
Cc1cccn2c(=O)c3cc(S(=O)(=O)c4ccccc4)c(=N)n(Cc4cccnc4)c3nc12	-14	-31*	-26	-10	17	·
CCN(CC)c1ccc2cc(-c3nnc(-c4ccccc4)o3)c(=O)oc2c1	2	?	8	1	-2	21
Cc1ccc(C)n1-c1ccc(N(C)C)cc1	21	-1	180*	109*	0	-20
Cc1c(N=C2N=C(NC(=O)c3ccc(F)cc3)c3ccccc32)c(=O)n(-c2ccccc2)n1C	11	-9	19	13	2	116*
COCCNC(=S)NNC(=O)c1cc(C2CC2)nc2ccccc12	2	-3	·	·	·	·
O=C(COc1cccc(F)c1)Nc1nc(-c2cccnc2)cs1	·	·	-9	·	·	·
COc1ccc(-c2csc(NC(=O)CSc3nc(C)nc4sc(C(=O)O)c(C)c34)n2)cc1	20	0	2	3	21	65*
O=C1Nc2ccc(Cl)cc2C(C#CC2CC2)(C(F)(F)F)O1 (stereo unspecified)	0	-1	-3	-2	-1	·
COC(=O)CCC(=O)OC1(C)C(=O)C2=CN(c3ccc(OC)cc3)C(c3ccc(OC)cc3)=CC2=C(Br)C1=O (stereo unspecified)	·	-6	7	5	24	·
CCCn1c(N)c(C(=O)CSc2nnc(C3CC3)n2Cc2ccccc2)c(=O)n(C)c1=O	·	·	9	·	·	·
Cc1ccc(CN2C(=O)C3CCCN3c3ccc(S(=O)(=O)N4CCOCC4)cc32)cc1 (stereo unspecified)	-1	4	-7	-4	48*	-36
O=C(C1=NN(c2ccccc2)C2C(=O)N(c3ccccc3Cl)C(=O)C12)c1ccccc1 (stereo unspecified)	20	-28*	4	-6	6	53*
COc1ccc(-c2nsc(C(=O)N(c3ccc(F)cc3)C(C(=O)NC3CCCC3)c3ccc(OC)cc3)c2N)cc1 (stereo unspecified)	-2	4	-10	-5	53*	-2
CNC(=S)N/N=C/c1ccc(OCC(=O)Nc2c(C)cc(C)cc2C)c(OC)c1	3	0	23	6	-3	-7

Screening results (PubChem BioAssay)
